# Measurements taken from ChEMBL document CHEMBL3351250, “Modified salicylanilide and 3-phenyl-2H-benzo[e][1,3]oxazine-2,4(3H)-dione derivatives as novel inhibitors of osteoclast differentiation and bone resorption” (J Med Chem, 2014).
# Assays:
# RAW264.7 [1] = assay: Inhibition of RANKL-induced osteoclastogenesis in mouse RAW264.7 cells assessed as TRAP+ multinucleated cells level at 10 uM incubated for 4 days by TRAP staining assay; format: functional; design: scale not given: the % may be the effect or the level left
# Outline: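 Cells plated at 1 × 10³ (96-well) or 5 × 10⁴ (48-well) in α-MEM with 10% FBS, 2 mM […], 100 ng/mL recombinant murine RANKL and compound for 4 days; medium changed on day 2. Fixed in acetone/citrate/formaldehyde for 5 min and TRAP-stained. TRAP⁺ cells with >5 nuclei counted by light microscopy, expressed as % of the RANKL-only group.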
# [2] = Cytotoxicity against mouse RAW264.7 cells assessed as survival rate at 10 uM after 24 hrs by MTT assay; format: cell-based; conditions: read-out: Activity
# Outline: (§1)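 Cells at 1 × 10⁴/well in DMEM + 10% FBS, exposed to compounds for 24 h at 37 °C, 5% CO₂. After PBS washes, MTT (0.5 mg/mL in medium) added for 1 h at 37 °C; formazan dissolved in DMSO, absorbance read at 540 nm. Viability expressed as % of DMSO control; CC₅₀ is the concentration giving 50% loss of mean viability (N = 3).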
# [3] = Cytotoxicity against mouse RAW264.7 cells assessed as reduction in survival rate after 24 hrs by MTT assay; format: cell-based; outline: as §1
# RAW264.7 [4] = assay: Inhibition of RANKL-induced osteoclastogenesis in mouse RAW264.7 cells assessed as TRAP+ multinucleated cells level incubated for 4 days by TRAP staining assay; format: functional, cell-based; conditions: RAW264.7, 96 h
# Outline: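 RAW264.7 cells in α-MEM with 10% FBS, 2 mM […], 100 ng/mL recombinant soluble murine RANKL and a range of compound concentrations for 4 days, with medium changed on day 2. Cells fixed in acetone/citrate/formaldehyde for 5 min and TRAP-stained. Cells with >5 nuclei counted by light microscopy and expressed as % of RANKL-only; IC50 is 50% inhibition.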
# RAW264.7 [5] = assay: Inhibition of RANKL-induced osteoclastogenesis in mouse RAW264.7 cells assessed as reduction in TRAP activity incubated for 4 days by TRAP staining assay; format: functional, cell-based; conditions: RAW264.7, 96 h
# Outline: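 RAW264.7 cells were RANKL-differentiated (100 ng/mL recombinant soluble murine RANKL in α-MEM/10% FBS, compounds at various concentrations, 4 days, medium changed day 2). TRAP activity was read with 2 mg/mL 4-nitrophenyl phosphate in 0.09 M citrate buffer for 15 min at 37 °C, stopped with 0.1 N NaOH. Expressed as % of RANKL-only; IC50 is 50% inhibition.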
SMILES,Activity (RAW264.7 [1]) [%],"viability at 24 h, 10 µM [2] [%]",CC50 at 24 h [3] [µM],IC50 (RAW264.7 [4]) [µM],IC50 (RAW264.7 [5]) [µM]
O=C(Nc1ccc(I)cc1F)c1ccccc1,76.8,105,> 40,,
COc1ccc(C(=O)O)c(O)c1 [4-METHOXYSALICYLIC ACID],79.6,99.4,> 40,,
COc1ccccc1C(=O)Nc1ccc(I)cc1F,106.6,95.4,> 40,,
COc1ccc(C(=O)Nc2ccc(F)cc2F)c(OC)c1,93,102,> 40,,
COc1ccc(C(=O)Nc2ccc(-c3ccc(Cl)cc3Cl)cc2F)c(O)c1,92.5,102,> 40,,
O=c1oc2ccccc2c(=O)n1-c1ccc(F)cc1F,82.5,88.8,> 40,,
COc1ccc(C(=O)Nc2ccc(Cl)cc2F)c(OC)c1,60.2,52.9,13.6,,
O=C(Nc1ccc(F)cc1F)c1ccccc1O,85.2,76.1,38.4,,
COc1ccc(C(=O)Nc2ccc(-c3ccc(F)cc3F)cc2F)c(O)c1,50.1,64.5,26.3,,
COc1ccc(C(=O)Nc2ccc(I)cc2F)c(OC)c1,92.4,95,> 40,,
COc1ccc(C(=O)Nc2ccc(F)cc2F)c(OCc2ccc(F)cc2F)c1,66.2,106,> 40,,
COc1ccc(C(=O)Nc2ccc(Cl)cc2F)cc1,100.4,106,> 40,,
O=C(Nc1ccc(Cl)cc1F)c1ccccc1O,49.4,93,23.2,10,12.5
COc1ccc(C(=O)Nc2ccc(Cl)cc2F)c(O)c1,23.8,103,32.3,,
O=C(Nc1ccc(-c2ccc(Cl)cc2F)cc1F)c1ccccc1O,84.8,90.9,27.2,,
COc1ccc(C(=O)Nc2ccc(F)cc2F)cc1,73.3,102,> 40,,
COc1ccc(C(=O)Nc2ccc(I)cc2F)cc1,89.3,91.4,32.8,,
O=C(Nc1ccc(Cl)cc1F)c1ccccc1OCc1ccc(F)cc1F,74.6,107,> 40,,
